Several values for one entry are separate records, joined by “and”; a condition that tells them apart may be missing. Identical values can stand only once.
Tested on: U2OS
Assay: Multiplex assay against U2OS
Assay type: toxicity, cell-based
Conditions: human
Procedure, shortened: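 Values for tubulin, mitochondrial-mass and membrane-permeability phenotypes are per cents of cells with healthy nuclei. These cells were identified by CellPathfinder machine-learning gating of live cells that had been stained at seeding with Hoechst33342, BioTracker Green Microtubule Cytoskeleton Dye, MitoTracker Red and Annexin V Alexa Fluor 680 and imaged on a CQ1 microscope at 37°C and 5% CO2 after compound addition. The gating first set Hoechst high-intensity objects apart from normal cells, then split normal cells into healthy, pyknosed or fragmented nuclei, and pyknosed cells into mitotic or apoptotic.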

[1] = 12 h, 1 µM, compound concentration 1 uM
[2] = 12 h, 10 µM, compound concentration 10 uM
[3] = 24 h, 1 µM, compound concentration 1 uM
[4] = 24 h, 10 µM, compound concentration 10 uM
[5] = 48 h, 1 µM, compound concentration 1 uM
[6] = 48 h, 10 µM, compound concentration 10 uM

COC(=O)C1=C(C)NC(C)=C(C(=O)OC(C)C)C1c1cccc2nonc12 (stereo not given) [ISRADIPINE]
Population Apoptotic (%) [1]: 29.03% and 12.5%
Population Fragmented Nuclei (%) [1]: 2.02% and 3.01%
Population Healthy Nuclei (%) [1]: 89.02% and 84.96%
Population Hoechst High Intensity Objects (%) [1]: 0%
Population Membrane Permeable-Phenotype (%) [1]: 0.97% and 0.88%
Population Mitochondria Different-Phenotype (%) [1]: 0% and 5.31%
Population Mitotic Cells (%) [1]: 70.97% and 87.5%
Population Normal (%) [1]: 100%
Population Pyknosed Nuclei (%) [1]: 8.96% and 12.03%
Population Tubulin-Different-Phenotype (%) [1]: 0.97% and 0.88%
Total Cell Count [1]: 346 and 133
Population Apoptotic (%) [2]: 38.64% and 25.81%
Population Healthy Nuclei (%) [2]: 87.43% and 71.74%
Population Hoechst High Intensity Objects (%) [2]: 0% and 13.21%
Population Membrane Permeable-Phenotype (%) [2]: 2.14% and 3.64%
Population Mitochondria Different-Phenotype (%) [2]: 0% and 13.33%
Population Mitotic Cells (%) [2]: 61.36% and 74.19%
Population Normal (%) [2]: 100% and 86.79%
Population Pyknosed Nuclei (%) [2]: 11.76% and 13.48%
Population Tubulin-Different-Phenotype (%) [2]: 3.67% and 1.21%
Total Cell Count [2]: 374 and 265
Population Apoptotic (%) [3]: 48.48% and 31.25%
Population Fragmented Nuclei (%) [3]: 1.75% and 1.23%
Population Healthy Nuclei (%) [3]: 91.03% and 88.89%
Population Hoechst High Intensity Objects (%) [3]: 0%
Population Membrane Permeable-Phenotype (%) [3]: 0.24% and 2.78%
Population Mitochondria Different-Phenotype (%) [3]: 0.24% and 4.86%
Population Mitotic Cells (%) [3]: 51.52% and 68.75%
Population Normal (%) [3]: 100%
Population Pyknosed Nuclei (%) [3]: 7.22% and 9.88%
Population Tubulin-Different-Phenotype (%) [3]: 0.72% and 0%
Total Cell Count [3]: 457 and 162
Population Apoptotic (%) [4]: 37.5% and 20.93%
Population Healthy Nuclei (%) [4]: 84.47% and 69.69%
Population Hoechst High Intensity Objects (%) [4]: 0% and 13.61%
Population Membrane Permeable-Phenotype (%) [4]: 0.69% and 3.95%
Population Mitotic Cells (%) [4]: 62.5% and 79.07%
Population Normal (%) [4]: 100% and 86.39%
Population Pyknosed Nuclei (%) [4]: 12.43% and 16.93%
Population Tubulin-Different-Phenotype (%) [4]: 3.22% and 0%
Total Cell Count [4]: 515 and 294
Population Apoptotic (%) [5]: 41.54% and 54.55%
Population Fragmented Nuclei (%) [5]: 2.53% and 3.11%
Population Healthy Nuclei (%) [5]: 89.63% and 84.05%
Population Hoechst High Intensity Objects (%) [5]: 0%
Population Membrane Permeable-Phenotype (%) [5]: 1.35% and 1.39%
Population Mitochondria Different-Phenotype (%) [5]: 0.27% and 4.17%
Population Mitotic Cells (%) [5]: 58.46% and 45.45%
Population Normal (%) [5]: 100%
Population Pyknosed Nuclei (%) [5]: 7.84% and 12.84%
Population Tubulin-Different-Phenotype (%) [5]: 1.35% and 0%
Population Apoptotic (%) [6]: 50.83% and 53.45%
Population Fragmented Nuclei (%) [6]: 3.44% and 6.67%
Population Healthy Nuclei (%) [6]: 82.35% and 75.76%
Population Hoechst High Intensity Objects (%) [6]: 0% and 9.34%
Population Membrane Permeable-Phenotype (%) [6]: 1.58% and 4.4%
Population Mitochondria Different-Phenotype (%) [6]: 0.14% and 6.4%
Population Mitotic Cells (%) [6]: 49.17% and 46.55%
Population Normal (%) [6]: 100% and 90.66%
Population Pyknosed Nuclei (%) [6]: 14.22% and 17.58%
Population Tubulin-Different-Phenotype (%) [6]: 2.73% and 2.8%
Total Cell Count [6]: 844 and 364

CC(C)(C)c1cc(C(C)(C)C)c(NC(=O)c2c[nH]c3ccccc3c2=O)cc1O [IVACAFTOR]
Population Apoptotic (%) [1]: 36.36% and 31.58%
Population Fragmented Nuclei (%) [1]: 1.43% and 1.95%
Population Healthy Nuclei (%) [1]: 92.26% and 85.71%
Population Hoechst High Intensity Objects (%) [1]: 0%
Population Membrane Permeable-Phenotype (%) [1]: 0.62% and 0.76%
Population Mitochondria Different-Phenotype (%) [1]: 0% and 7.58%
Population Mitotic Cells (%) [1]: 63.64% and 68.42%
Population Normal (%) [1]: 100%
Population Pyknosed Nuclei (%) [1]: 6.3% and 12.34%
Population Tubulin-Different-Phenotype (%) [1]: 0.62% and 0%
Total Cell Count [1]: 349 and 154
Population Apoptotic (%) [2]: 44.16% and 30.95%
Population Fragmented Nuclei (%) [2]: 2.96% and 8.38%
Population Healthy Nuclei (%) [2]: 74.26% and 66.47%
Population Hoechst High Intensity Objects (%) [2]: 0%
Population Membrane Permeable-Phenotype (%) [2]: 3.59% and 13.51%
Population Mitotic Cells (%) [2]: 55.84% and 69.05%
Population Normal (%) [2]: 100%
Population Pyknosed Nuclei (%) [2]: 22.78% and 25.15%
Population Tubulin-Different-Phenotype (%) [2]: 10.76% and 1.8%
Total Cell Count [2]: 338 and 167
Population Apoptotic (%) [3]: 22.95% and 40%
Population Fragmented Nuclei (%) [3]: 1.83% and 3.23%
Population Healthy Nuclei (%) [3]: 85.77% and 86.02%
Population Hoechst High Intensity Objects (%) [3]: 0%
Population Membrane Permeable-Phenotype (%) [3]: 0.24% and 1.88%
Population Mitochondria Different-Phenotype (%) [3]: 0% and 6.88%
Population Mitotic Cells (%) [3]: 77.05% and 60%
Population Normal (%) [3]: 100%
Population Pyknosed Nuclei (%) [3]: 12.4% and 10.75%
Population Tubulin-Different-Phenotype (%) [3]: 0.71% and 0%
Total Cell Count [3]: 492 and 186
Population Apoptotic (%) [4]: 51.81% and 29.41%
Population Fragmented Nuclei (%) [4]: 3.33% and 6.94%
Population Healthy Nuclei (%) [4]: 75.38% and 63.58%
Population Hoechst High Intensity Objects (%) [4]: 0%
Population Mitotic Cells (%) [4]: 48.19% and 70.59%
Population Normal (%) [4]: 100%
Population Pyknosed Nuclei (%) [4]: 21.28% and 29.48%
Population Tubulin-Different-Phenotype (%) [4]: 8.84% and 7.27%
Total Cell Count [4]: 390 and 173
Population Apoptotic (%) [5]: 47.3% and 42.86%
Population Fragmented Nuclei (%) [5]: 2.51% and 4.1%
Population Healthy Nuclei (%) [5]: 89.07% and 81.57%
Population Hoechst High Intensity Objects (%) [5]: 0%
Population Membrane Permeable-Phenotype (%) [5]: 0.13% and 0.84%
Population Mitochondria Different-Phenotype (%) [5]: 0% and 5.86%
Population Mitotic Cells (%) [5]: 52.7% and 57.14%
Population Normal (%) [5]: 100%
Population Pyknosed Nuclei (%) [5]: 8.43% and 14.33%
Population Tubulin-Different-Phenotype (%) [5]: 0.64% and 1.67%
Total Cell Count [5]: 878 and 293
Population Apoptotic (%) [6]: 55% and 62.65%
Population Healthy Nuclei (%) [6]: 75.09% and 44.95%
Population Hoechst High Intensity Objects (%) [6]: 0% and 0.5%
Population Membrane Permeable-Phenotype (%) [6]: 2.72% and 10.11%
Population Mitotic Cells (%) [6]: 45% and 37.35%
Population Normal (%) [6]: 100% and 99.5%
Population Pyknosed Nuclei (%) [6]: 22.3% and 41.92%
Population Tubulin-Different-Phenotype (%) [6]: 11.88% and 16.85%
Total Cell Count [6]: 538 and 199

CN1[C@@H](CC(=O)c2ccccc2)CCC[C@H]1C[C@H](O)c1ccccc1.Cl [LOBELINE HYDROCHLORIDE]
Population Apoptotic (%) [1]: 43.24% and 34.78%
Population Fragmented Nuclei (%) [1]: 1.42% and 2.51%
Population Healthy Nuclei (%) [1]: 88.07% and 85.93%
Population Hoechst High Intensity Objects (%) [1]: 0%
Population Membrane Permeable-Phenotype (%) [1]: 0.97% and 2.34%
Population Mitochondria Different-Phenotype (%) [1]: 0% and 6.43%
Population Mitotic Cells (%) [1]: 56.76% and 65.22%
Population Normal (%) [1]: 100%
Population Pyknosed Nuclei (%) [1]: 10.51% and 11.56%
Population Tubulin-Different-Phenotype (%) [1]: 0.65% and 0.58%
Total Cell Count [1]: 352 and 199
Population Apoptotic (%) [2]: 42.42% and 20%
Population Fragmented Nuclei (%) [2]: 1.15% and 1.84%
Population Healthy Nuclei (%) [2]: 91.26% and 82.82%
Population Hoechst High Intensity Objects (%) [2]: 0%
Population Membrane Permeable-Phenotype (%) [2]: 1.76% and 8.15%
Population Mitotic Cells (%) [2]: 57.58% and 80%
Population Normal (%) [2]: 100%
Population Pyknosed Nuclei (%) [2]: 7.59% and 15.34%
Population Tubulin-Different-Phenotype (%) [2]: 4.03% and 5.19%
Total Cell Count [2]: 435 and 163
Population Apoptotic (%) [3]: 44.64% and 46.88%
Population Fragmented Nuclei (%) [3]: 0.81% and 1.97%
Population Healthy Nuclei (%) [3]: 87.88% and 85.43%
Population Hoechst High Intensity Objects (%) [3]: 0%
Population Membrane Permeable-Phenotype (%) [3]: 0.46% and 2.76%
Population Mitochondria Different-Phenotype (%) [3]: 0% and 6.91%
Population Mitotic Cells (%) [3]: 55.36% and 53.12%
Population Normal (%) [3]: 100%
Population Pyknosed Nuclei (%) [3]: 11.31% and 12.6%
Population Tubulin-Different-Phenotype (%) [3]: 0.69% and 0.92%
Total Cell Count [3]: 495 and 254
Population Apoptotic (%) [4]: 28.79% and 39.39%
Population Fragmented Nuclei (%) [4]: 0.84% and 0.51%
Population Healthy Nuclei (%) [4]: 88.01% and 82.74%
Population Hoechst High Intensity Objects (%) [4]: 0%
Population Membrane Permeable-Phenotype (%) [4]: 0.96% and 1.23%
Population Mitotic Cells (%) [4]: 71.21% and 60.61%
Population Normal (%) [4]: 100%
Population Pyknosed Nuclei (%) [4]: 11.15% and 16.75%
Population Tubulin-Different-Phenotype (%) [4]: 2.11% and 2.45%
Population Apoptotic (%) [5]: 42.67% and 32.61%
Population Fragmented Nuclei (%) [5]: 2.46% and 2.85%
Population Healthy Nuclei (%) [5]: 89.17% and 86.22%
Population Hoechst High Intensity Objects (%) [5]: 0%
Population Membrane Permeable-Phenotype (%) [5]: 0.75% and 0.83%
Population Mitochondria Different-Phenotype (%) [5]: 0.13% and 5.79%
Population Mitotic Cells (%) [5]: 57.33% and 67.39%
Population Normal (%) [5]: 100%
Population Pyknosed Nuclei (%) [5]: 8.37% and 10.93%
Population Tubulin-Different-Phenotype (%) [5]: 1.25% and 0.55%
Total Cell Count [5]: 896 and 421
Population Apoptotic (%) [6]: 41.41% and 48.72%
Population Fragmented Nuclei (%) [6]: 1.94% and 1.9%
Population Healthy Nuclei (%) [6]: 88.91% and 85.76%
Population Hoechst High Intensity Objects (%) [6]: 0%
Population Membrane Permeable-Phenotype (%) [6]: 1.66% and 1.85%
Population Mitochondria Different-Phenotype (%) [6]: 0.31% and 8.86%
Population Mitotic Cells (%) [6]: 58.59% and 51.28%
Population Normal (%) [6]: 100%
Population Pyknosed Nuclei (%) [6]: 9.15% and 12.34%
Population Tubulin-Different-Phenotype (%) [6]: 1.77% and 2.21%

From ChEMBL document CHEMBL5724801, “EUbOPEN Chemogenomics Library - Multiplex” (2024)
